Compounds with a hit are over-represented: about 1.4% of the library has one in this group of screens.
CAL PDZ FP-1: CAL PDZ peptide-binding inhibitors, primary screen, biochemical, fluorescence polarization, Cer-tagged CAL PDZ, HTS. hit rate 0.02% among 330,000. inhibition, % at 20 µM. purified CAL PDZ, TMR-peptide fluorescence polarization, 1 h;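 active means highest replicate inhibition of at least 40%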;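 further: plate controls were DMSO neutral control wells for no effect and unlabeled competitor peptide control wells for full effect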
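Read-out basis: mP drop reported as inhibition | Assay system: Tagged CAL PDZ protein CerCALP, purified | Benchmarks: Unlabelled peptide for full inhibition, DMSO wells as neutral | Schedule: 1 h incubation at room temperature before polarization reading | Buffer or medium: Sodium phosphate/NaCl buffer pH 7.4 with TCEP, IgG, Thesit | Doses: Single point, 20 µM | Measured by: Fluorescence polarization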
CAL PDZ FP-2: untagged CAL PDZ binding inhibitors, primary screen, biochemical, fluorescence polarization, HTS; inhibition, % at 24.9 µM; purified CAL PDZ, TMR-peptide fluorescence polarization, 1 h; Golgi-associated PDZ and coiled-coil motif-containing protein (Homo sapiens), Q9HD26; hit rate 0.92% among 300,000;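 active means mean inhibition of at least 30% with at least half of replicates also reaching 30%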;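 further: 0% = DMSO neutral control and 100% = excess unlabeled competitor peptide PRC23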
DDE Tn6 FP inh: inhibitors of Tn6 peptide binding to fibrin DD(E), primary screen, biochemical, fluorescence polarization, human fibrin, Tn6 probe. Fibrinogen beta chain (Homo sapiens), P02675. Fibrin DD(E) TRITC-Tn6 fluorescence polarization displacement. inhibition, % at 8.3 µM. hit rate 0.21% among 370,000. AID 720509, 2013;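 active means inhibition above a per-campaign cutoff: mean of compounds within control limits plus 3 SD, cut at about 15% in these data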;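 further: 0% = median of all compound wells on the plate and 100% = blocking peptide control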
Target sequence (P02675 whole entry, looked up): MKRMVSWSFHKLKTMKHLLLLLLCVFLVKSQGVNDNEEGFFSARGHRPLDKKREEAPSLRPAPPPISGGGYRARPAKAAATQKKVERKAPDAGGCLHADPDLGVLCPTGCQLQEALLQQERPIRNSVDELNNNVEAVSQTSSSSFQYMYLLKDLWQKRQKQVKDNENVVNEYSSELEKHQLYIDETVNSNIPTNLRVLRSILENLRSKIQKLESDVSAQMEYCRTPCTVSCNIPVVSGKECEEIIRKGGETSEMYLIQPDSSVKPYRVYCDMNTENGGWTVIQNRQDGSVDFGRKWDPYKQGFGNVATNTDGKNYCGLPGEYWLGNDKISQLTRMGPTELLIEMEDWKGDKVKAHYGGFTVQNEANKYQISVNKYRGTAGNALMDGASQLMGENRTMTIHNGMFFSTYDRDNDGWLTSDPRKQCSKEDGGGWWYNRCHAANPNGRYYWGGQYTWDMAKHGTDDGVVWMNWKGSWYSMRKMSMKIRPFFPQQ
Arr AP2 block: inhibitors of beta-arrestin/AP2 binding, primary screen, biochemical, GPCR trafficking, flow cytometry. AID 504490, 2011. FITC-arrestin peptide / GST-AP2 beads; AP2 beta2 appendage carries R879A mutation. hit rate 0.31% among 340,000. inhibition, % at 10 µM. beta-arrestin 1 C-terminal peptide binding to AP2 beta2-adaptin appendage (human);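 active means inhibition above a set limit, near 3 SD of compounds lacking own fluorescence, cut at about 54% in these data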;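 further: plate controls were DMSO wells for no effect and 5 µM unlabelled arrestin peptide for full effect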
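Material – GST-tagged AP2 beta2-adaptin appendage (R879A) on 4 µm glutathione beads · Probe or stimulus – fluorescein-tagged arrestin peptide at 50 nM final · Timing – 12 min plus 1 h, RT · Detection – bead flow cytometry, FITC channel · Read-out basis – inhibition as reduced fluorescein signal on beads, percent · Medium – PBS plus Tween 20 (0.05%) and BSA (0.1%)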
DDE Tn7 FP inh: inhibitors of Tn7 peptide binding to fibrin DD(E), primary screen, biochemical, fluorescence polarization, human fibrin, Tn7 probe; Fibrinogen beta chain (Homo sapiens), P02675; FP displacement of FITC-Tn7 peptide from fibrin DD(E); 0% = median of compound wells per plate; inhibition, % at 8.3 µM; hit rate 0.13% among 370,000;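 active means inhibition above the mean of compounds falling within the control limits plus 3 SD of them, cut at about 14% in these data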;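 further: 0% = plate median of compound wells and 100% = 10 µM Aha-Tn7 peptide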
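Assay system: human fibrin DD(E). Input: DD(E) 2 µM final. Medium: Tris buffer with calcium and detergent, pH 7.8. Compound dosing: single point at 8.3 µM. Timing: 10 min plus 3 h, room temperature. Technique: fluorescence polarization of the labelled Tn7 tracer. Read-out: percent inhibition. Replicates: singlicate testing.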
* = called active by the depositor; nt = not tested or not shown.

SMILES	CAL PDZ FP-1	CAL PDZ FP-2	DDE Tn6 FP inh	Arr AP2 block	DDE Tn7 FP inh
CC1CCN(C(=O)COc2ncnc3ccccc23)CC1	-1	49*	-7	2	-1
COC(=O)C1CN(CCc2ccccc2)CCS(=O)(=O)N1Cc1ccc(Cl)cc1 (stereo not given)	nt	nt	-6	nt	4
CCCCOCCCNC(=O)C[C@@H]1C(=O)N(Cc2ccc(OC)cc2)C2=CCN(C(=O)OC(C)(C)C)C[C@]21C(=O)OCC	nt	nt	-4	nt	8
CCC(C)CNC(=O)c1cn(C(C)c2ccccc2)nn1 (stereo not given)	nt	nt	2	nt	4
N#CCC(=O)Nc1nc(-c2ccc3c(c2)OCCO3)cs1	0	74*	-13	5	-2
O=C(c1nc2ccccn2c1CNCCCn1ncc2ccccc21)N1CCOCC1	0	9	5	9	-7
CCN1/C(=C/C(C)=O)Sc2ccc(OC)cc21	-1	48*	-7	2	1
O=C(CN1C(=O)COc2ccccc21)NCC1CCCO1 (stereo not given)	-2	-1	7	18	-1
COc1ccc(C)cc1S(=O)(=O)N1CCCC(C(=O)NC2CC2)C1 (stereo not given)	0	36*	1	-7	8
CCCn1nnnc1SCC(=O)N1CCCC1	-1	43*	7	7	-2
COc1ccc(C2=Nn3c(nnc3C3CCCCC3)SC2)cc1	nt	nt	1	nt	5
COc1ccc(-c2cc3c(=O)n(CC(=O)NCc4ccc(F)cc4)ncn3n2)cc1	-1	50*	1	2	-5
CCOC(=O)c1c(NC(=O)CN2CCC(C)CC2)sc(C)c1C	11	45*	7	-14	1
COC(=O)N[C@H]1CC=C[C@@H]1Cc1cccc(Oc2ccccc2)c1	nt	nt	-2	nt	-2
Cc1sc2nc(CSCC(=O)NC(C)(C)C)[nH]c(=O)c2c1C	0	-5	1	55*	3
CC(=O)c1nccs1	0	32*	nt	-4	nt
COC(=O)[C@]12C[C@H](CC(=O)NCc3ccc(C)o3)C(=O)N(Cc3ccc(Cl)cc3Cl)C1=C[C@H](C(C)(C)C)O[C@@H]2C	nt	nt	0	nt	0
COc1ccccc1CC(=O)Nc1cccc(C)n1	17	58*	1	-31	1
CCN1Cc2nnn(Cc3ccccc3)c2-c2ccccc2S1(=O)=O	nt	nt	-2	nt	1
O=C(NC1CCCCC1)N1CCN(c2nc(-c3ccccc3)cs2)CC1	-8	59*	-11	-5	-1
CS(=O)(=O)Oc1ccc(Br)c2cccnc12	-1	74*	0	-9	2
COc1ccc(C(=O)C2CCCN(C(=O)c3ccoc3C)C2)cc1F (stereo not given)	nt	119*	0	7	1
CCCCCCn1nc(C(=O)N(CCCC)c2c(N)n(CCC)c(=O)[nH]c2=O)c2ccccc2c1=O	2	47*	0	-3	10
COCCCn1c(=O)c2sccc2n2c(CCCC(=O)NCc3ccc(F)cc3)nnc12	-3	-5	-2	1	-5
CCCNc1nc2c(c(=O)[nH]c(=O)n2C)n1Cc1cccc(Br)c1	nt	36*	-1	3	-4
SMILES	CAL PDZ FP-1	CAL PDZ FP-2	DDE Tn6 FP inh	Arr AP2 block	DDE Tn7 FP inh
Cc1cc(NC(=O)CSc2nnc(-c3ccoc3C)n2N)no1	-4	-2	-10	-6	0
Cc1ccc(-n2nnnc2SCC(=O)NNC(=O)c2ccco2)cc1C	-2	0	4	3	2
CC(C)c1csc(CN2CCC(N3CCC(C(=O)NCC4CCCO4)CC3)CC2)n1 (stereo not given)	0	39*	-4	8	-4
CCOC(=O)C1=C(C)NC(C)=C(C(=O)OCC)C1c1ccc(C)o1	-1	74*	3	13	5
CC[C@H](CCCc1ccc(F)cc1)CN(Cc1ccc(OC)cc1)S(=O)(=O)c1ccc(C)cc1	nt	nt	-4	nt	-1
COc1cc(OC)cc(-c2c(-c3ccc(F)cc3)c3cc(-c4ccc(SC)cc4)ccc3n2C)c1	0	-4	1	-9	-2
C=C(C)CCC(C)N1CCC(n2nccc2NC(=O)CCCc2ccccc2)CC1 (stereo not given)	1	42*	2	-6	-5
N#CC(CCc1ccc([N+](=O)[O-])cc1)(CCc1ccc([N+](=O)[O-])cc1)C(N)=O	-2	43*	2	-7	-8
CC(OC(=O)c1cc(S(=O)(=O)N2CCOCC2)ccc1Br)C(=O)N1CCOCC1 (stereo not given)	-1	43*	-5	-1	-5
O=C(NCCc1c[nH]c2ccccc12)OCc1cn(-c2ccccc2Cl)nn1	nt	nt	7	nt	2
O=C(NCc1ccco1)C1CCCN(S(=O)(=O)c2ccccc2F)C1 (stereo not given)	nt	nt	-3	nt	0
O=C(O)c1cccc(NC(=O)c2cccc(S(=O)(=O)Nc3cccc([N+](=O)[O-])c3)c2)c1	-2	96*	4	0	-5
Cc1cccc(C)c1NC(=S)NC(C)(C)CO	-1	79*	2	-21	-6
CCC(=O)N1CCc2cc(Br)cc(S(=O)(=O)N3CCCCC3CC)c21 (stereo not given)	-1	74*	0	16	-6
Cc1cc(NC(=O)c2ccc(C#N)cc2)n(-c2ccccn2)n1	0	78*	2	-14	-8
O=C1c2cccc(NCCNCCO)c2C(=O)c2cccc(NCCNCCO)c21	2	-8	48*	22	9
CCOC(=O)[C@@]12CCCC3=C1N(CCC3)C(=O)[C@H]2CC(=O)NCc1cccc2ccccc12	nt	nt	-5	nt	4
CCOc1ccc2cc(S(=O)(=O)N3CCN(C)CC3)ccc2c1	-3	1	-6	6	7
CC(C)CNC(=O)COC(=O)c1n[nH]c2ccccc12	8	61*	5	-7	2
O=C(COC(=O)c1ccccc1O)Nc1cccc(S(=O)(=O)NC2=NCCCCC2)c1	-2	35*	3	0	-6
CC1(C)CC(=O)C(C=Nc2ccc(O)c(N=CC3=C(O)CC(C)(C)CC3=O)c2)=C(O)C1	-1	-2	-3	27	2
COc1ccc(-c2nn3c(-c4ccco4)nnc3s2)cc1OC	-1	-3	11	7	-8
CCOc1ccc(S(=O)(=O)N2Cc3ccccc3CC2C(=O)O)cc1 (stereo not given)	1	51*	4	-16	-1
Cc1ccc(-n2cc(-c3ccccc3)c3c(=O)[nH]cnc32)cc1	-2	2	-1	9	1
